From ChEMBL document CHEMBL1156933, “Studies of benzothiophene template as potent factor IXa (FIXa) inhibitors in thrombosis” (J Med Chem, 2010)

Columns and labels:
[1] = molecular target: Coagulation factor IX (Homo sapiens, UniProt P00740); test: Inhibition of human recombinant factor 9a by amidolytic assay
[2] = molecular target: Coagulation factor X (Homo sapiens, UniProt P00742); test: Inhibition of factor 10 by amidolytic assay
Outline: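 Done by a previously published literature method. IC50 values are the mean of at least three experiments, with variation among results under 10%.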

Coagulation factor X, sequence (P00742 41-179 limits assumed): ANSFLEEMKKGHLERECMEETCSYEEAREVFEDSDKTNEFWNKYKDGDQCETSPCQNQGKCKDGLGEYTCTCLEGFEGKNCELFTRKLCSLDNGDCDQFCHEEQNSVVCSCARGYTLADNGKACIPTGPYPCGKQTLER
Coagulation factor X, sequence (P00742 235-488 limits assumed): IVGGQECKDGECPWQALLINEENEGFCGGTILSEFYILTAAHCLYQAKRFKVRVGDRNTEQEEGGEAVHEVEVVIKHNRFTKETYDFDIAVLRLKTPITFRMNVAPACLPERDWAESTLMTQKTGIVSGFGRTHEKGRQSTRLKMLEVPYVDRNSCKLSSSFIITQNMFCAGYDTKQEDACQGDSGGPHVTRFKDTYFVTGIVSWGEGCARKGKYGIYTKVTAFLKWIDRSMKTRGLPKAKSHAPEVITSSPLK
Coagulation factor IX, sequence (P00740 47-191 limits assumed): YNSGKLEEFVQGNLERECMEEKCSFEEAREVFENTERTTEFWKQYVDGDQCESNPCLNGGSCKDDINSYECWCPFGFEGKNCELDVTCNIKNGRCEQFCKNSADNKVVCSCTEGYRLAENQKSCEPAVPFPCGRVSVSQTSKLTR
Coagulation factor IX, sequence (P00740 227-461 limits assumed): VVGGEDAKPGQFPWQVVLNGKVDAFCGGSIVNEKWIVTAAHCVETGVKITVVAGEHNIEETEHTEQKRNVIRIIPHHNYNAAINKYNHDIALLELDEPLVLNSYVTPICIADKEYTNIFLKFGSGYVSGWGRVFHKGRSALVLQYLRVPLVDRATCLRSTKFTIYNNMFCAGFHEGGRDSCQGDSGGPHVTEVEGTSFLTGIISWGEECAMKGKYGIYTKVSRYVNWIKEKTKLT

Row | Ki [1] [µM] | Ki [2] [µM] | SMILES
1 | 8 |  | N=C(N)c1cc2cc(-c3ccccc3)ccc2s1
2 | 1.6 |  | N=C(N)c1cc2c(-c3ccccc3)cccc2s1
3 | 0.028 | 0.033 | COC(=O)CC(Oc1ccc2cc(C(=N)N)sc2c1)c1ccc(Cl)cc1 (stereo unspecified)
4 | 0.45 | 5.7 | N=C(N)c1cc2ccc(OCc3ccc(F)c(F)c3)cc2s1
5 | 0.45 | 2.9 | N=C(N)c1cc2ccc(OCc3ccc(Cl)cc3)cc2s1
6 | 1.05 | 3.35 | N=C(N)c1cc2ccc(OCc3cccnc3)cc2s1
7 | 0.35 | 1.15 | N=C(N)c1cc2ccc(OCc3cccs3)cc2s1
8 | 11.3 |  | CC(Oc1ccc2cc(C(=N)N)sc2c1)c1ccc(F)cc1 (stereo unspecified)
9 | 7.2 |  | N=C(N)c1cc2ccc(OCc3ccccc3Cl)cc2s1
10 | 1.5 | 6 | N=C(N)c1cc2c(OCc3ccccc3)cccc2s1
11 | 3.8 | 0.6 | CCOC(=O)COc1ccc2cc(C(=N)N)sc2c1
12 | 5.9 | 11.9 | COc1ccc(-c2ccc3sc(C(=N)N)cc3c2)cc1OC
13 | 24.2 |  | COc1ccc(-c2ccc3cc(C(=N)N)sc3c2)cc1OC
14 | 26.9 |  | COc1ccccc1COc1ccc2cc(C(=N)N)sc2c1
15 | 11.3 |  | COC(=O)c1ccc(COc2ccc3cc(C(=N)N)sc3c2)cc1
16 | 0.95 | 22 | N=C(N)c1cc2c(I)cccc2s1
17 | 11.9 |  | CCOC(=O)COc1cccc2sc(C(=N)N)cc12
18 | 21.6 |  | N=C(N)c1cc2ccc(OCCc3ccccc3)cc2s1
19 | 0.9 | 7.9 | Cc1ccc(COc2ccc3cc(C(=N)N)sc3c2)cc1
20 | 0.8 | 2.6 | N=C(N)c1cc2c(OCc3nc4ccccc4s3)cccc2s1
